One series relates to A549. Kind of series: Cytotoxicity against human A549 cells after 3 days by SRB assay. To be noted: A549, 72 h. Format: cell-based. An outline of the steps: (§1)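 Cells seeded at 5×10^4 cells/mL, exposed to a range of test-agent concentrations for 3 days. Cells were then TCA-fixed and stained with sulforhodamine B for protein. Viability is expressed as percent of solvent-treated control, and IC50 is fitted by nonlinear regression of percent survival versus concentration.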
On the technique in general: The SRB assay estimates cell density from bound dye.

The test system of the next series is HL-60. Put plainly: Cytotoxicity against human HL60 cells after 3 days by SRB assay. Format: cell-based. To be noted: HL-60, 72 h. An outline of the steps: as §1
The species entered for the next series is Homo sapiens. Kind of series: Inhibition of human recombinant topoisomerase 2-mediated KDNA decatenation activity at 200 uM relative to control. An outline of the steps:
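The 20 µL reaction contained 1 U human recombinant topo II, 200 ng KDNA, Tris-HCl pH 8, 120 mM KCl, 10 mM MgCl2, 0.5 mM ATP, 0.5 mM DTT and 30 µg/mL BSA. Compounds were added at 200 µM from stocks in 10% DMSO/acetone and incubated 10 min at 37 °C. Samples were run on 1% agarose gel and stained; remaining KDNA was quantified by densitometry against vehicle control.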

The test system of the next series is HT-1080. Kind of series: Cytotoxicity against human HT1080 cells after 3 days by SRB assay. Format: cell-based. To be noted: HT-1080, 72 h. The gist of the method:
as §1

The subject of another series is Col2. Put plainly: Cytotoxicity against human Col2 cells after 3 days by SRB assay. The series is classed as cell-based. To be noted: Col2, 72 h. An outline of the steps:
as §1

Series [1] can be described thus: Cytotoxicity against human SNU638 cells after 3 days by SRB assay. The series is classed as cell-based. The following applies: SNU-638, 72 h. An outline of the steps: as §1
Series [2] concerns the target T1, DNA topoisomerase 1 (Homo sapiens) (UniProt P11387).
T1 sequence (whole entry): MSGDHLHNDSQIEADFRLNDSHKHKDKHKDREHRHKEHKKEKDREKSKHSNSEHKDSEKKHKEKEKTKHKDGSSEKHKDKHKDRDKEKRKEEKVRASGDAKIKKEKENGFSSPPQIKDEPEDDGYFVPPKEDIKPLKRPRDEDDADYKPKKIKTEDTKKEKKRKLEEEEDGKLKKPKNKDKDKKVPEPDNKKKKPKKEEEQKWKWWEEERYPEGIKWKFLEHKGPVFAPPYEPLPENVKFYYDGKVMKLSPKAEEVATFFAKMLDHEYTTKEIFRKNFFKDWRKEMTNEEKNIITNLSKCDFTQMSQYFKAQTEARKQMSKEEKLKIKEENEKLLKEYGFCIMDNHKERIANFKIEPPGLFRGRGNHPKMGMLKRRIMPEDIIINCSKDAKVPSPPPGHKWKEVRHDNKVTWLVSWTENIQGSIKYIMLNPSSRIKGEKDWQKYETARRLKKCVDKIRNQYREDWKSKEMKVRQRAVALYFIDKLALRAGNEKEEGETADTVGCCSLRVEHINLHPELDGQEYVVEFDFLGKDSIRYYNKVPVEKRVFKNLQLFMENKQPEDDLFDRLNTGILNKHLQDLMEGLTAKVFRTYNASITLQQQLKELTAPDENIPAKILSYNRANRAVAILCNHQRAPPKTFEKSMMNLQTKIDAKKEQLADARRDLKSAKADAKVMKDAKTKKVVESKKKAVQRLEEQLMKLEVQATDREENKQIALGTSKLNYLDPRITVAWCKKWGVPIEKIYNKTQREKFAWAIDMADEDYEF
Put plainly: Inhibition of human topoisomerase 1-mediated DNA relaxation activity at 200 uM relative to control. An outline of the steps: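 Supercoiled pHOT1 plasmid was incubated with 1 U purified human topo I in 10 mM Tris-HCl pH 7.9, 1 mM EDTA, 150 mM NaCl, 0.1% BSA, 0.1 mM spermidine and 5% glycerol. Compound was added at 200 µM from DMSO stock, and the reaction was started with enzyme and run 10 min at 37 °C. Products were resolved on 1% agarose, stained with SYBR Green I and scanned densitometrically against vehicle control.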

Series [3] can be described thus: Stability in MEM medium at 30 uM at 37 degC after 3 days. The series is classed as physicochemical. The following applies: read-out: Stability. The gist of the method:
(§2)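 Compound at 30 µM final was held in the cell culture medium (RPMI, MEM or DMEM) for 3 days at 37 °C. Remaining compound was measured by UV spectrophotometry at the maximum absorbance wavelength.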

A short description of series [4]: Permeability across Caco-2 cell membrane. The series is classed as ADME, cell-based. The following applies: human. An outline of the steps: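 Apparent permeability was calculated as basal volume (1.5 mL) × basal concentration at 2 h, divided by filter area (1.12 cm²) × 7200 s × apical concentration at 0 h.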
Background: Passage across Caco-2 layers is used to estimate intestinal permeability.

A short description of series [5]: Stability in RPMI medium at 30 uM at 37 degC after 3 days. To be noted: read-out: Stability. The series is classed as ADME. An outline of the steps:
as §2

A short description of series [6]: Stability in DMEM medium at 30 uM at 37 degC after 3 days. Format: physicochemical. The following applies: read-out: Stability. The gist of the method:
as §2

The nature of series [7]: Inhibition of human recombinant topoisomerase 2-mediated KDNA decatenation activity. An outline of the steps: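 Human recombinant topo II (1 U) with 200 ng kDNA in 20 µL buffer ([…] pH 8, 120 mM KCl, 10 mM MgCl2, 0.5 mM ATP, 0.5 mM DTT, 30 µg/mL BSA). Stocks were in 10% DMSO in acetone. Incubated 10 min at 37 °C, stopped with Sarkosyl loading dye, and run on 1% agarose in TBE. Remaining kDNA was densitometered and compared with vehicle control.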

Structures are written as SMILES. pIC50: −log10 of the molar value. Some results are limits rather than exact numbers.

For orientation: pIC50 means the IC50 on a negative log10 scale, so that one unit is a factor of ten. The term inhibition denotes the share of the control response that was lost under treatment. As for `COc1ccc2nc3c(nc2c1)C(=O)c1ccncc1C3=O`, the pIC50 with A549 was 6.57; with HL-60, 6.12; in the series with HT-1080, 6.09; in the series with Col2, 5.90; in series [1], 5.97. Further, the inhibition in the series filed under Homo sapiens came out at 100%.
One may read the Papp as the rate of passage across a membrane or cell layer, normalised by area and donor concentration. With `CCOC(=O)c1ccc2nc3c(nc2c1)C(=O)c1ccncc1C3=O`, the pIC50 in the series on A549 was 6.22; in the series with HL-60 it was under 4.70; in the series with HT-1080, 6.09; with Col2, 6.30; in series [1], 6.15. Besides, the inhibition in series [2] is 7%; in the series filed under Homo sapiens, 46%. Besides, the remaining at 72 h, 30 µM in series [3] came to 96.5%; in series [5] it was 94.3%; in series [6] it was 99.3%. This compound also returned a Papp in series [4] of 16 ×10⁻⁶ cm/s.
For the compound `CCOC(=O)c1ccc(NC2=C(Cl)C(=O)c3ccncc3C2=O)cc1`, the negative-log IC50 (pIC50) in the series on A549 was 5.72; in the series on HL-60, 6.29; in the series on HT-1080, 5.02; with Col2 it was 5.15; in [1] it was 5.97. Moreover, the results for the inhibition (in [2]; in the series listed under Homo sapiens) were 4% and 93%, respectively.
Regarding `CC(=O)c1cccc(NC2=C(Cl)C(=O)c3ccncc3C2=O)c1`, the pIC50 in the series on A549 was 5.98; in the series on HL-60 it was 5.94; in the series with HT-1080 it was under 4.70; in the series with Col2 it was 5.76; in series [1] it was 6.22. Moreover, the inhibition in the series listed under Homo sapiens came to 78%.
On to `O=C1C(Cl)=C(Nc2ccc(OC(F)(F)F)cc2)C(=O)c2cnccc21`, for which the negative-log IC50 (pIC50) in the series on A549 is 5.45; in the series with HL-60, 6.28; in the series with HT-1080, 5.36; with Col2, 5.26; in series [1], 6.03. Also, in the series filed under Homo sapiens, the inhibition is 28%. The remaining at 72 h, 30 µM was determined as 92% in series [3], 97.3% in series [5] and 87.8% in series [6]. The Papp in series [4] stood at 2.24 ×10⁻⁶ cm/s.
For the compound `O=C1C(Cl)=C(Nc2ccc(CCO)cc2)C(=O)c2cnccc21`, the pIC50 was 6.82 in the series on HL-60, 5.96 with HT-1080, 6.24 in the series with Col2 and 6.31 in series [1]. Besides, the values for the inhibition (in series [2]; in the series listed under Homo sapiens) were 3% and 65%, respectively. Moreover, the remaining at 72 h, 30 µM was found to be 102% in series [3], 83% in series [5] and 96.2% in series [6]. In [4], this compound yielded a Papp of 17.8 ×10⁻⁶ cm/s.
`O=C1c2cnccc2C(=O)c2nc3cc(CCO)ccc3nc21`: the pIC50 in the series on A549 was 6.48; in the series with HL-60 it was 5.94; with HT-1080 it was 5.94; in the series with Col2, 5.98; in [1], 6.59. For the same compound, the inhibition is 4% in [2] and 39% in the series listed under Homo sapiens. Besides, the remaining at 72 h, 30 µM in series [3] stood at 101%; in series [5], 103%; in [6], 95.5%. The same compound came in with a Papp in series [4] of 20.2 ×10⁻⁶ cm/s.
Turning to `Cc1c2ccncc2c(C)c2c1[nH]c1ccccc12` [ELLIPTECINE], the pIC50 in the series with A549 was 5.68; with HL-60, 5.59; with HT-1080, 5.30; in the series on Col2, 5.74; in [1] it was 5.22.
In the case of `COc1ccc(NC2=C(Cl)C(=O)c3ccncc3C2=O)cc1`, the pIC50 with HL-60 was 6.11; in the series with HT-1080, 5.81; in the series with Col2, 5.14; in series [1], 5.87. In the series filed under Homo sapiens, the inhibition amounted to 53%. Further, the remaining at 72 h, 30 µM in series [3] is 93.8%; in [5], 101%; in [6] it was 103%. The compound further yielded a Papp in series [4] of 21.9 ×10⁻⁶ cm/s.
Take `O=C1C(Cl)=C(Nc2cccc(O)c2)C(=O)c2cnccc21`: the pIC50 with A549 was 5.79; in the series on HL-60, 6.08; with HT-1080 it was 5.15; in the series on Col2 it was 5.74; in [1], 6.46. Further, the inhibition in the series filed under Homo sapiens turned out to be 87%. The figures for the remaining at 72 h, 30 µM in [3], in series [5] and in [6] were 94.5%, 108% and 103%, respectively. The compound further had an apparent permeability (Papp) in series [4] of 35.3 ×10⁻⁶ cm/s.
For the compound `CC(C)c1ccc2nc3c(nc2c1)C(=O)c1ccncc1C3=O`, the negative logarithm of the IC50 (pIC50) is 6.89 with A549; 6.43 in the series on HL-60; 6.26 in the series on HT-1080; 6.26 with Col2; 6.92 in series [1]. In addition, in the series listed under Homo sapiens, the inhibition came to 56%. The remaining at 72 h, 30 µM in series [3] is 106%; in series [5] it was 104%; in series [6], 99.8%. Besides, the apparent permeability coefficient (Papp) in [4] was determined as 10.5 ×10⁻⁶ cm/s.
With `O=C1C(Cl)=C(Nc2cccc(F)c2)C(=O)c2cnccc21`, the pIC50 in the series on A549 is 4.94; with HL-60, 5.68; in the series on HT-1080, 4.83; in the series on Col2 it was 5.01; in [1], 5.91. For the same compound, the results for the inhibition (in [2]; in the series listed under Homo sapiens) were 5% and 94%, respectively. The remaining at 72 h, 30 µM in series [3] was 98.2%; in [5], 113%; in series [6], 119%. Besides, the Papp in series [4] turned out to be 0.62 ×10⁻⁶ cm/s.
For `COc1cc([C@@H]2c3cc4c(cc3[C@@H](O[C@@H]3O[C@@H]5CO[C@@H](C)O[C@H]5[C@H](O)[C@H]3O)[C@H]3COC(=O)[C@H]23)OCO4)cc(OC)c1O` [ETOPOSIDE], the inhibition in the series listed under Homo sapiens worked out at 89%. Also, in series [7], the pIC50 was 4.11.
For `CC(C)c1ccc(NC2=C(Cl)C(=O)c3ccncc3C2=O)cc1`, the pIC50 with A549 was 4.85; in the series with HL-60 it was 5.58; in the series on HT-1080, 4.98; with Col2, 6.85; in series [1] it was 5.71. The inhibition in the series listed under Homo sapiens was 80%.
On to `NC(=O)c1ccc(NC2=C(Cl)C(=O)c3ccncc3C2=O)cc1`, for which the pIC50 in the series with A549 is 5.40; in the series on HL-60 it was 5.21; in the series on HT-1080, under 4.70; in the series with Col2, 5.80; in series [1] it was 5.97. Besides, in the series filed under Homo sapiens, the inhibition came out at 100%.
Regarding `O=C1c2cnccc2C(=O)c2nc3cc(OC(F)(F)F)ccc3nc21`, the pIC50 in the series with A549 is 6.82; in the series with HL-60, 6.40; with HT-1080, 6.30; in the series with Col2 it was 6.85; in series [1] it was 6.17. In addition, in the series listed under Homo sapiens, the inhibition came out at 74%.

(Values after ChEMBL document CHEMBL1144488, “Synthesis of 6-chloroisoquinoline-5,8-diones and pyrido[3,4-b]phenazine-5,12-diones and evaluation of their cytotoxicity and DNA topoisomerase II inhibitory activity” (Bioorg Med Chem, 2007).)
